Our source for the MTD and IC50 values is ChEMBL document CHEMBL1144441, “Identification of a novel cardenolide (2''-oxovoruscharin) from Calotropis procera and the hemisynthesis of novel derivatives displaying potent in vitro antitumor activities and high in vivo tolerance: structure-activity relationship analyses” (J Med Chem, 2005).

Experiment [1] concerns Mus musculus. The experiment in a line: Maximum tolerated dose after intraperitoneal administration in mouse (period of 28 days). It is filed as functional. In outline: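 Healthy, non-tumour-bearing B6D2F1 mice given one acute intraperitoneal dose, three mice per dose group, doses 5, 10, 20, 40, 80, 120 and 160 mg/kg. Survival and body weight followed for 28 days after injection. MTD is the highest single dose causing no deaths over the period.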

The subject of experiment [2] is A549. The experiment in a line: Concentration required for 50% growth inhibition of human A549 cancer cell lines after 3 days of culture. It is filed as functional, cell-based. As to conditions: A549, 72 h. The essentials: (§1)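 MTT overall-growth assay on the five lines. Cells were plated for 24 h at 10 000–40 000 cells/mL, depending on cell type. Nine concentrations from 10^-9 to 10^-5 M in semilog steps were applied for 72 h. Formazan was read at 570 nm against a 630 nm reference, in sextuplicate. IC50 = concentration reducing overall growth by 50% versus untreated control.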

For experiment [3], the system named is U373 MG. Put plainly: Concentration required for 50% growth inhibition of human U373 cancer cell lines after 3 days of culture. It is filed as functional, cell-based, U-373MG ATCC. As to conditions: 72 h. In outline:
as §1

Experiment [4] relates to HCT-15. Put plainly: Concentration required for 50% growth inhibition of human HCT-15 cancer cell lines after 3 days of culture. It is filed as functional, cell-based. Conditions: HCT-15, 72 h. The essentials:
as §1

Experiment [5] can be described thus: Concentration required for 50% growth inhibition of human Hs 683 cancer cell lines after 3 days of culture. It is filed as functional, cell-based. Conditions: 72 h. In outline: as §1
In experiment [6] the test system is LoVo. The experiment in a line: Concentration required for 50% growth inhibition of human LoVo cancer cell lines after 3 days of culture. Conditions: 72 h. It is filed as functional, cell-based. In outline: as §1

Compound `C[C@@H]1C[C@@]2(NCCS2)C2(O)O[C@@H]3C[C@@]4(CO)[C@@H](CC[C@@H]5[C@@H]4CC[C@]4(C)[C@@H](C6=CC(=O)OC6)CC[C@]54CO)C[C@H]3O[C@@H]2O1` (stereo partly specified) yielded a maximum tolerated dose (MTD) in experiment [1] of 5 mg/kg. In addition, the IC50 in experiment [2] is 4 nM; in experiment [3] it was 31 nM; in experiment [4], 21 nM; in experiment [5], 3 nM; in experiment [6] it was 13 nM.
With `Cc1ccc(S(=O)(=O)OC[C@]23C[C@H]4OC5(O)[C@@H](O[C@H](C)C[C@@]56NC(=O)CS6)O[C@@H]4C[C@@H]2CC[C@@H]2[C@@H]3CC[C@]3(C)[C@@H](C4=CC(=O)OC4)CC[C@]23CO)cc1` (stereo partly specified), the IC50 stood at 48 nM in experiment [2]; 326 nM in experiment [3]; 382 nM in experiment [4]; 45 nM in experiment [5]; 89 nM in experiment [6].
Consider `CC(O)CCC(=O)OC[C@]12C[C@H]3OC4(O)[C@@H](O[C@H](C)C[C@@]45NC(=O)CS5)O[C@@H]3C[C@@H]1CC[C@@H]1[C@@H]2CC[C@]2(C)[C@@H](C3=CC(=O)OC3)CC[C@]12CO` (stereo partly specified), for which the maximal tolerated dose (MTD) in experiment [1] was greater than 40 mg/kg. Also, the IC50 in experiment [2] was 414 nM; in experiment [3] it was 1190 nM; in experiment [4], 1500 nM; in experiment [5], 370 nM; in experiment [6] it was 1560 nM.
Consider `C[C@@H]1C[C@@]2(N[C@H](CC(=O)c3ccccc3)CS2)C2(O)O[C@@H]3C[C@@]4(CO)[C@@H](CC[C@@H]5[C@@H]4CC[C@]4(C)[C@@H](C6=CC(=O)OC6)CC[C@]54CO)C[C@H]3O[C@@H]2O1` (stereo partly specified), for which the maximum tolerated dose (MTD) in experiment [1] worked out at 80 mg/kg. Further, the IC50 in experiment [2] was determined as 3 nM; in experiment [3], 34 nM; in experiment [4] it was 34 nM; in experiment [5], 4 nM; in experiment [6], 18 nM.
Regarding `C[C@@H]1C[C@@]2(N[C@@H](CC(=O)c3ccccc3)CS2)C2(O)O[C@@H]3C[C@@]4(CO)[C@@H](CC[C@@H]5[C@@H]4CC[C@]4(C)[C@@H](C6=CC(=O)OC6)CC[C@]54CO)C[C@H]3O[C@@H]2O1` (stereo partly specified), the maximum tolerated dose (MTD) in experiment [1] turned out to be 80 mg/kg. Further, the IC50 in experiment [2] stood at 4 nM; in experiment [3] it was 38 nM; in experiment [4], 44 nM; in experiment [5], 4 nM; in experiment [6], 18 nM.
On to `C[C@@H]1C[C@@]2(N[C@H](CC(O)c3ccccc3)CS2)C2(O)O[C@@H]3C[C@@]4(CO)[C@@H](CC[C@@H]5[C@@H]4CC[C@]4(C)[C@@H](C6=CC(=O)OC6)CC[C@]54CO)C[C@H]3O[C@@H]2O1` (stereo partly specified), for which the half-inhibitory concentration (IC50) in experiment [2] was found to be 2 nM; in experiment [3], 28 nM; in experiment [4] it was 31 nM; in experiment [5], 3 nM; in experiment [6], 19 nM.
As for `C[C@@H]1C[C@@]2(N[C@@H](CC(=O)c3ccccc3)CS2)C2(O)O[C@@H]3C[C@@]4(C=O)[C@@H](CC[C@@H]5[C@@H]4CC[C@]4(C)[C@@H](C6=CC(=O)OC6)CC[C@]54CO)C[C@H]3O[C@@H]2O1` (stereo partly specified), the maximum tolerated dose (MTD) in experiment [1] was determined as 10 mg/kg. Also, the IC50 in experiment [2] amounted to 18 nM; in experiment [3] it was 84 nM; in experiment [4], 92 nM; in experiment [5], 22 nM; in experiment [6] it was 100 nM.
Compound `Cc1ccc(S(=O)(=O)OC[C@]23C[C@H]4OC5(O)[C@@H](O[C@H](C)C[C@@]56N=C(N)CS6)O[C@@H]4C[C@@H]2CC[C@@H]2[C@@H]3CC[C@]3(C)[C@@H](C4=CC(=O)OC4)CC[C@]23CO)cc1` (stereo partly specified) yielded a maximum tolerated dose (MTD) in experiment [1] of 10 mg/kg. Also, the IC50 was determined as 2720 nM in experiment [2]; 9960 nM in experiment [3]; 5800 nM in experiment [4]; 1430 nM in experiment [5]; 1060 nM in experiment [6].
The compound `COC(=O)OC[C@]12C[C@H]3OC4(O)[C@@H](O[C@H](C)C[C@@]45N=C(N)CS5)O[C@@H]3C[C@@H]1CC[C@@H]1[C@@H]2CC[C@]2(C)[C@@H](C3=CC(=O)OC3)CC[C@]12CO` (stereo partly specified) showed an MTD in experiment [1] greater than 40 mg/kg. Also, the IC50 came out at 42 nM in experiment [2]; 320 nM in experiment [3]; 442 nM in experiment [4]; 49 nM in experiment [5]; 245 nM in experiment [6].
Consider `C[C@@H]1C[C@@]2(NCCS2)[C@]2(O)O[C@@H]3C[C@@]4(C=O)[C@@H](CC[C@@H]5[C@@H]4CC[C@]4(C)[C@@H](C6=CC(=O)OC6)CC[C@]54O)C[C@H]3O[C@@H]2O1`, for which the maximum tolerated dose (MTD) in experiment [1] was 1.25 mg/kg. In addition, the IC50 in experiment [2] is 5 nM; in experiment [3] it was 32 nM; in experiment [4], 27 nM; in experiment [5], 4 nM; in experiment [6] it was 17 nM.
For the compound `C[C@@H]1C[C@@]2(NC(=O)CS2)C2(O)O[C@@H]3C[C@@]4(COS(C)(=O)=O)[C@@H](CC[C@@H]5[C@@H]4CC[C@]4(C)[C@@H](C6=CC(=O)OC6)CC[C@]54CO)C[C@H]3O[C@@H]2O1` (stereo partly specified), the IC50 in experiment [2] was 3650 nM; in experiment [3], 7310 nM; in experiment [4] it was greater than 10000 nM; in experiment [5] it was 3420 nM; in experiment [6] it was 8390 nM.
The compound `C[C@@H]1C[C@@]2(N=C(N)CS2)C2(O)O[C@@H]3C[C@@]4(COC(=O)CCc5ccccc5)[C@@H](CC[C@@H]5[C@@H]4CC[C@]4(C)[C@@H](C6=CC(=O)OC6)CC[C@]54CO)C[C@H]3O[C@@H]2O1` (stereo partly specified) displayed a maximal tolerated dose (MTD) in experiment [1] greater than 40 mg/kg. Further, the IC50 in experiment [2] was 4730 nM; in experiment [3], greater than 10000 nM; in experiment [4], greater than 10000 nM; in experiment [5], greater than 10000 nM; in experiment [6] it was 4840 nM.
In turn, `C[C@@H]1C[C@@]2(N=C(N)CS2)C2(O)O[C@@H]3C[C@@]4(C=O)[C@@H](CC[C@@H]5[C@@H]4CC[C@]4(C)[C@@H](C6=CC(=O)OC6)CC[C@]54CO)C[C@H]3O[C@@H]2O1` (stereo partly specified) had an MTD in experiment [1] of 10 mg/kg. The 50% inhibitory concentration (IC50) in experiment [2] turned out to be 9 nM; in experiment [3], 34 nM; in experiment [4], 27 nM; in experiment [5], 4 nM; in experiment [6], 5 nM.
In turn, `C[C@@H]1C[C@@]2(N[C@H](CC(=O)c3ccccc3)CS2)C2(O)O[C@@H]3C[C@@]4(C=O)[C@@H](CC[C@@H]5[C@@H]4CC[C@]4(C)[C@@H](C6=CC(=O)OC6)CC[C@]54CO)C[C@H]3O[C@@H]2O1` (stereo partly specified) yielded an MTD in experiment [1] of 10 mg/kg. The half-maximal inhibitory concentration (IC50) in experiment [2] came out at 4 nM; in experiment [3] it was 41 nM; in experiment [4] it was 49 nM; in experiment [5], 7 nM; in experiment [6], 33 nM.
In the case of `C[C@@H]1C[C@@]2(NC(=O)CS2)C2(O[Si](C)(C)C)O[C@@H]3C[C@@]4(CO[Si](C)(C)C)[C@@H](CC[C@@H]5[C@@H]4CC[C@]4(C)[C@@H](C6=CC(=O)OC6)CC[C@]54CO[Si](C)(C)C)C[C@H]3O[C@@H]2O1` (stereo partly specified), the IC50 came to 657 nM in experiment [2]; 3720 nM in experiment [3]; 2690 nM in experiment [4]; 525 nM in experiment [5]; 931 nM in experiment [6].

The MTD is the highest dose tested that stayed within the study's limit of toxicity. A high value points to a wide tolerated range. For orientation: IC50 means the concentration that gives 50% inhibition.
